A short description of data set [1]: Botryllamide G plasma pharmacokinetics in wild-type mice. The format is in vivo. To be noted: male, FVB, mouse, iv, 13.4 mg/kg. The gist of the method: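 Destructive sampling (n = 3 per timepoint) ran 0.25–24 h into heparinized plasma. Phospholipid-removal/methanol precipitation, then isocratic C18 LC-MS/MS (20–50,000 ng/mL). AUClast used Bailer's method. t1/2 = ln2/terminal kEL, from concentrations above LLOQ.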

The subject of another data set is ABCB1. To be noted: read-out: IC50 ABCB1 inhibition; in vitro; cited from earlier work.
Data set [2] is described as follows: Aqueous solubility in intravenous formulation. Type of data set: physicochemical. To be noted: limited the dose to 13.4 mg/kg.
The conditions of data set [3]: Abcg2 knockout animals (so in the source); cited from earlier work.
Data set [4] in a line: Lapatinib brain and plasma exposure in wild-type FVB mice. Type of data set: in vivo, mouse.
A short description of data set [5]: Lapatinib brain and plasma exposure in Mdr1a/Mdr1b. Type of data set: in vivo, mouse. Conditions: for lapatinib brain AUC through 8 h: Mdr1a/Mdr1b (-/-) mice; for AUC: male, FVB, mouse, brain, oral.

The values below come from PMC7012088 (Cancer Biology & Therapy, 2019).

One may read the AUC as concentration integrated over time. Low readings indicate less exposure, high ones more exposure. The term Cmax denotes the highest concentration seen after dosing. Broadly, the half-life is how long it takes for the measured level to halve. High values mean slow loss, low ones fast loss. By IC50 is commonly meant the concentration that gives 50% inhibition. In data set [1], `CO/C(=C\c1ccc(O)cc1)C(=O)N/C=C/c1cc(Br)c(O)c(Br)c1` [botryllamide G] had an AUC of 2090 ng·h/mL, a Cmax of 4110 ng/mL and a half-life of 4.6 h. In addition, the IC50 with ABCB1 was over 50 µM. Further, the aqueous solubility entry in data set [2] is “poor”.

In general, Kp refers to tissue or fluid exposure divided by exposure in the circulation. For `CS(=O)(=O)CCNCc1ccc(-c2ccc3ncnc(Nc4ccc(OCc5cccc(F)c5)c(Cl)c4)c3c2)o1` [lapatinib, N-{3-chloro-4-[(3-fluorobenzyl)oxy]phenyl}-6-[5-({[2-(methylsulfonyl)ethyl]amino}methyl)-2-furyl]-4-quinazolinamine], the “increase in lapatinib brain concentrations” value in data set [3] is given as “approximately 40 fold”. This molecule came in with a Kp in data set [4] (male, FVB, mouse, brain and plasma, oral, 90 mg/kg) of 0.067. Also, the AUC in data set [4] (male, FVB, mouse, plasma, oral, 90 mg/kg) was determined as 66400 ng·h/mL; in data set [5], 4010 ng·h/mL; in data set [5] (90 mg/kg) it was 2060 ng·h/mL. Besides, the “lapatinib brain exposure through 1 h (AUC0-1 h)” value is 48.3 ± 14.9 pg·h/mg in data set [4] (wild-type mice, doublet (lapatinib + botryllamide G)); 120 ± 39.9 pg·h/mg in data set [4] (wild-type mice, singlet (lapatinib alone)); 120 pg·h/mg in data set [4] (wild-type mice, singlet (lapatinib alone), listed as Lapatinib); 298 ± 44.6 pg·h/mg in data set [4] (wild-type mice, triplet (lapatinib + botryllamide G + tariquidar)); 298 pg·h/mg in data set [4] (wild-type mice, triplet (lapatinib + botryllamide G + tariquidar), listed as Lapatinib). In addition, the “lapatinib brain exposure AUC through 24 h” value in data set [4] (wild-type mice, lapatinib + botryllamide G + tariquidar 4 mg/kg i.v. (triplet)) was determined as 2878 pg·h/mg. For the same molecule, in data set [4] (wild-type mice, lapatinib + botryllamide G, 24 h), the “lapatinib plasma AUC” value is recorded as 71,576 h*pg/mg. Besides, in data set [4] (wild-type mice, lapatinib alone (abstract)), the “lapatinib brain AUC through 24 h” value is 4461 ng·h/mL. For the same molecule, the figures for the “lapatinib brain AUC through 8 h” value in data set [5] (lapatinib + botryllamide G) and in data set [5] (lapatinib alone) were 4007 pg·h/mg and 2058 pg·h/mg, respectively.
